Source: ChEMBL document CHEMBL3102809, “Investigation of fluorinated and bifunctionalized 3-phenylchroman-4-one (isoflavanone) aromatase inhibitors” (Bioorg Med Chem, 2014)
Calls of active or inactive are those of the source. No cut-off for these calls is given here.

Key:
Aromatase [1] = molecular target: T1, Aromatase (Homo sapiens, UniProt P11511)
T1 sequence (P11511 whole entry): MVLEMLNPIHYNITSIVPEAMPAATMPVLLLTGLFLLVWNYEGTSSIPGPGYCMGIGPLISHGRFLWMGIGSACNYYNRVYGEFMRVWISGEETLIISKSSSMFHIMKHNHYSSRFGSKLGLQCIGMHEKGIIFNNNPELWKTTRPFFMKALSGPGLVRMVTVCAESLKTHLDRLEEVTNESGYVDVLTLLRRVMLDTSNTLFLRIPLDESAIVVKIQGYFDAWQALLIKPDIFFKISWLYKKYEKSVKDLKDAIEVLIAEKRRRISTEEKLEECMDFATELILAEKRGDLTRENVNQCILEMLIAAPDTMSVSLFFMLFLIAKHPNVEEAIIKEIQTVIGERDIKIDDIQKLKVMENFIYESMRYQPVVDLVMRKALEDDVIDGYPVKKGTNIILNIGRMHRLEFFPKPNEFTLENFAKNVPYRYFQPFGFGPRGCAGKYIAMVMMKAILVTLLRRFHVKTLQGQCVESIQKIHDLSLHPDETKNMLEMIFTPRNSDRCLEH

Aromatase [2] = molecular target: T1, Aromatase; assay: Inhibition of human recombinant aromatase expressed in baculovirus-infected cell system using 7-methoxy-trifluoromethylcoumarin as substrate after 30 mins by fluorescence assay
[3] = Ratio of IC50 for human MCF7 cells to IC50 for human recombinant aromatase
MCF7 [4] = assay: Cytotoxicity against […] human MCF7 cells after 72 hrs by MTT assay; assay type: functional, cell-based
How it was run: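 MCF-7 cells were raised without estrogen and without phenol red. They were seeded at 15,000/well, incubated overnight at 37 °C, then treated 72 h with freshly dissolved compounds. Viability was read by MTT (4 h), with DMSO solubilization and absorbance at 570 nm, and IC50 was calculated.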

MCF7 [5] = assay: Cytotoxicity against estrogen-dependent human MCF7 cells after 72 hrs by MTT assay; assay type: functional, cell-based; settings: for IC50: MCF7, 72 h

| Compound | Ratio IC50 [3] | IC50 (Aromatase [2]; read-out: IC50) [µM] | also measured |
| --- | --- | --- | --- |
| O=c1c(-c2ccccc2)coc2ccccc12 [ISOFLAVONE] | – | – | IC50 (Aromatase [1]): Not Active |
| COc1ccc2c(c1)C(=O)C(c1ccc(Oc3ccccc3)cc1)CO2 (configuration not stated) | – | – | IC50 (Aromatase [2]): Not Active |
| O=C1c2cccc(F)c2OCC1c1ccccc1 (configuration not stated) | 2 | 15 | – |
| O=C1c2cc(F)ccc2OCC1c1ccccc1 (configuration not stated) | 2 | – | – |
| COc1ccc2c(c1)C(=O)C(c1cccnc1)CO2 (configuration not stated) | – | 2.5 | growth inhibition (GI) (MCF7 [4]): inactive; growth inhibition (GI) (MCF7 [5]): inactive |
| O=C1c2ccccc2OCC1c1ccc(C(F)(F)F)cc1 (configuration not stated) | 2 | – | IC50 (Aromatase [2]): Not Active |
| O=C1c2ccccc2OCC1c1ccc(-c2ccccc2)cc1 (configuration not stated) | – | – | growth inhibition (GI) (MCF7 [5]): inactive |
| O=C1c2cccc(F)c2OCC1c1cccnc1 (configuration not stated) | – | 67.1 | IC50 (MCF7 [5]): 43 µM |
| O=C1c2cc(Br)ccc2OCC1c1ccccc1 (configuration not stated) | – | – | IC50 (MCF7 [5]): 100 µM |
| O=C1c2ccccc2OCC1c1cccnc1 (configuration not stated) | – | – | IC50 (MCF7 [5]): 31 µM |
| O=C1c2c(ccc3ccccc23)OCC1c1ccc(Oc2ccccc2)cc1 (configuration not stated) | – | 190 | – |
| O=C1c2ccccc2OCC1c1ccc(F)cc1 (configuration not stated) | 2 | 33 | – |
| O=C1c2cc(F)ccc2OCC1c1cccnc1 (configuration not stated) | – | 0.8 | growth inhibition (GI) (MCF7 [5]): inactive |
| O=C1c2ccccc2OCC1c1cc(F)cc(F)c1 (configuration not stated) | – | 20 | – |
| O=C1c2ccccc2OCC1c1cccc(F)c1 (configuration not stated) | 2 | 35 | – |
| O=C1c2ccccc2OCC1c1ccccc1F (configuration not stated) | 2 | 24 | – |
| O=C1c2cc(F)cc(F)c2OCC1c1ccccc1 (configuration not stated) | 2 | – | IC50 (Aromatase [2]): Not Active |
